Measured values published in publication PMC3880595 (Journal of medicinal chemistry, 2013).
Like-named read-outs stand apart in the source and are kept apart here. Positions of bridges follow the written chain, without caps; N, C: chain ends. Non-standard residues stand in square brackets, D forms with d. Residues, ends and D or L forms follow the SMILES beside them. Nle = CCCC[C@H](N)C(=O)O

What was measured:
[1] = target: T1, MC1 receptor (Mus musculus, UniProt Q01727); test: In vitro competitive binding assay against ^125I-; design: species or system murine
Procedure, shortened: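 B16/F1 cells seeded at 2.5 × 10^5/well, grown overnight at 37 °C, then washed with binding medium (MEM, 25 mM HEPES pH 7.4, 0.2% BSA, 0.3 mM 1,10-phenanthroline). Incubated 2 h at 25 °C with ~30,000 cpm 125I-(Tyr2)-NDP-MSH plus test peptide at 10^-13 to 10^-6 M. Rinsed twice with ice-cold 0.2% BSA/0.01 M PBS (pH 7.4), lysed 5 min in 1 M NaOH, gamma-counted. Run in triplicate.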

[2] = target: T1, MC1 receptor; conditions: read-out: MC1 receptor binding affinity; B16/F1 cells; cited from earlier work
[3] = RP-HPLC capacity factor; format: physicochemical; conditions: chromatographic, Grace Vydac C-18, 20-min gradient of 16-26% acetonitrile in 20 mM HCl, 1 mL/min

T1 sequence (Q01727 whole entry): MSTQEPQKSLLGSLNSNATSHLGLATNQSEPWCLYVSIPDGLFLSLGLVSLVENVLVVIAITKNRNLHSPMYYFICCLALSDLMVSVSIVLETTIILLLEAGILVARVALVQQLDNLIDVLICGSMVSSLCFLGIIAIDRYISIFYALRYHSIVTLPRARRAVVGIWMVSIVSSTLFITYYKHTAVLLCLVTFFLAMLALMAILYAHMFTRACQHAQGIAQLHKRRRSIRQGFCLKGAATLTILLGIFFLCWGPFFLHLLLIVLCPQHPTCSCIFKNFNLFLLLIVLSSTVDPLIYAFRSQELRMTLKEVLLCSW

| Compound | IC50 [1] | IC50 [2] | Capacity factor (k') [3] |
| --- | --- | --- | --- |
| CC(C)[C@H](NC(=O)[C@@H]1CCCN1C(=O)[C@H](CCCNC(=N)N)NC(=O)[C@H](CS)NC(=O)[C@H](Cc1c[nH]c2ccccc12)NC(=O)[C@H](CCCNC(=N)N)NC(=O)[C@@H](Cc1ccccc1)NC(=O)[C@H](Cc1c[nH]cn1)NC(=O)[C@H](CCC(=O)O)NC(=O)[C@H](CS)NC(=O)[C@H](CS)NC(=O)[C@H](CCCCN)NC(=O)[C@@H]1CC(=O)N[C@@H](CCCNC(=N)N)C(=O)N[C@H](Cc2ccccc2)C(=O)N[C@@H](CC(=O)O)C(=O)N[C@H](Cc2ccc(O)cc2)C(=O)N1)C(N)=O [RfD-Lys-(Arg^11)CCMSH] (R[dF]D[dY]DKCCEH[dF]RWCRPV-NH2; lactam N-5) | 1.35 ± 0.08 nM | – | – |
| RGD-Lys-(Arg^11)CCMSH: cyclic RGD motif {Arg-Gly-Asp-DTyr-Asp} attached to [Cys^3,4,10, D-Phe^7, Arg^11]α-MSH3-13 peptide via a lysine linker (RGDYDKCCEHFRWCRPV; lactam cycle c[Arg1-Gly-Asp-dTyr-Asp5]; (Arg1 alpha-amine to Asp5 side-chain carboxyl); D-Tyr4; D-Phe11; C-terminal amide; Lys6 linker) | – | 2.1 nM | – |
| CC(C)[C@H](NC(=O)[C@@H]1CCCN1C(=O)[C@H](CCCNC(=N)N)NC(=O)[C@H](CS)NC(=O)[C@H](Cc1c[nH]c2ccccc12)NC(=O)[C@H](CCCNC(=N)N)NC(=O)[C@@H](Cc1ccccc1)NC(=O)[C@H](Cc1c[nH]cn1)NC(=O)[C@H](CCC(=O)O)NC(=O)[C@H](CS)NC(=O)[C@H](CS)NC(=O)[C@H](CCCCN)NC(=O)[C@@H]1CC(=O)N[C@@H](CCCNC(=N)N)C(=O)N[C@@H](Cc2ccccc2)C(=O)N[C@@H](CC(=O)O)C(=O)N[C@H](Cc2ccc(O)cc2)C(=O)N1)C(N)=O [RFD-Lys-(Arg^11)CCMSH] (RFD[dY]DKCCEH[dF]RWCRPV-NH2; lactam N-5) | 0.82 ± 0.06 nM | – | 3.77 |
| CCCC[C@@H]1NC(=O)[C@H](CCCNC(=N)N)NC(=O)C[C@@H](C(=O)N[C@@H](CCCCN)C(=O)N[C@@H](CS)C(=O)N[C@@H](CS)C(=O)N[C@@H](CCC(=O)O)C(=O)N[C@@H](Cc2c[nH]cn2)C(=O)N[C@H](Cc2ccccc2)C(=O)N[C@@H](CCCNC(=N)N)C(=O)N[C@@H](Cc2c[nH]c3ccccc23)C(=O)N[C@@H](CS)C(=O)N[C@@H](CCCNC(=N)N)C(=O)N2CCC[C@H]2C(=O)N[C@H](C(N)=O)C(C)C)NC(=O)[C@@H](Cc2ccc(O)cc2)NC(=O)[C@H](CC(=O)O)NC1=O [RNleD-Lys-(Arg^11)CCMSH] (R[Nle]D[dY]DKCCEH[dF]RWCRPV-NH2; lactam N-5) | 2.99 ± 0.26 nM | – | 4.36 |
| CC(C)[C@H](NC(=O)[C@@H]1CCCN1C(=O)[C@H](CCCNC(=N)N)NC(=O)[C@H](CS)NC(=O)[C@H](Cc1c[nH]c2ccccc12)NC(=O)[C@H](CCCNC(=N)N)NC(=O)[C@@H](Cc1ccccc1)NC(=O)[C@H](Cc1c[nH]cn1)NC(=O)[C@H](CCC(=O)O)NC(=O)[C@H](CS)NC(=O)[C@H](CS)NC(=O)[C@H](CCCCN)NC(=O)[C@@H]1CC(=O)N[C@@H](CCCNC(=N)N)C(=O)N[C@@H](CO)C(=O)N[C@@H](CC(=O)O)C(=O)N[C@H](Cc2ccc(O)cc2)C(=O)N1)C(N)=O [RSD-Lys-(Arg^11)CCMSH, c[Arg-Ser-Asp-DTyr-Asp]-Lys-Cys-Cys-Glu-His-DPhe-Arg-Trp-Cys-Arg-Pro-Val-NH2] (RSD[dY]DKCCEH[dF]RWCRPV-NH2; lactam N-5) | 1.3 ± 0.36 nM | – | 2.19 |
